Laboratory results: ChEMBL document CHEMBL2346534, “Design, synthesis and in vitro anti-proliferative activity of 4,6-quinazolinediamines as potent EGFR-TK inhibitors” (Eur J Med Chem, 2013)

Experiments:
Assay type in all cases: functional
IGROV-1 = test: Cytotoxicity against human IGROV1 cells after 48 hrs by SRB assay; conditions: IGROV-1, 48 h
In short: (§1)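 NCI 60-panel five-dose screen. Cells in RPMI 1640 with 5% FBS and 2 mM L-glutamine, plated at 5000–40,000 cells/well by doubling time, preincubated 24 h at 37 °C/5% CO2. Drug from DMSO stock added at 0.01, 0.1, 1, 10 and 100 µM, then 48 h. TCA fixation, SRB stain, absorbance at 515 nm, time-zero plates included. GI50 = 50% reduction in net protein increase versus control.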

MCF7 = test: Cytotoxicity against human MCF7 cells after 48 hrs by SRB assay; conditions: MCF7, 48 h; in short: as §1
SF-268 = test: Cytotoxicity against human SF268 cells after 48 hrs by SRB assay; conditions: SF-268, 48 h
In short: (§2)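 NCI 60-panel five-dose screen. Cells in RPMI 1640 with 5% FBS and 2 mM L-glutamine are plated at 5000–40,000 cells/well by doubling time and preincubated 24 h at 37 °C in 5% CO2. Drug in DMSO is tested at 0.01, 0.1, 1, 10 and 100 μM for 48 h. Cells are TCA-fixed, stained with SRB and read at 515 nm. GI50 is the concentration giving 50% reduction in net protein increase relative to time-zero and control plates.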

HCT-116 = test: Cytotoxicity against human HCT116 cells after 48 hrs by SRB assay; conditions: HCT-116, 48 h; in short: as §1
CAKI-1 = test: Cytotoxicity against human Caki1 cells after 48 hrs by SRB assay; conditions: CAKI-1, 48 h; in short: as §1
CCRF-CEM = test: Cytotoxicity against human CCRF-CEM cells after 48 hrs by SRB assay; in short: as §1
SN12C = test: Cytotoxicity against human SN12C cells after 48 hrs by SRB assay; in short: as §2
UO-31 = test: Cytotoxicity against human UO31 cells after 48 hrs by SRB assay; conditions: UO-31, 48 h
In short: (§3)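 NCI 60 five-dose screen. Cells in RPMI 1640 with 5% FBS and 2 mM L-glutamine, plated at 5000–40,000 cells/well by doubling time, pre-incubated 24 h at 37 °C, 5% CO2. Time-zero plates TCA-fixed at drug addition. Final concentrations 0.01, 0.1, 1, 10 and 100 µM (DMSO stock), 48 h exposure. TCA fixation, 0.4% SRB stain, absorbance 515 nm. GI50 from [(Ti−Tz)/(C−Tz)]×100 = 50.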

SK-MEL-28 = test: Cytotoxicity against human SK-MEL-28 cells after 48 hrs by SRB assay; conditions: SK-MEL-28, 48 h; in short: as §2
U-251 = test: Cytotoxicity against human U251 cells after 48 hrs by SRB assay; conditions: U-251, 48 h; in short: as §3
HT-29 = test: Cytotoxicity against human HT-29 cells after 48 hrs by SRB assay; conditions: HT-29, 48 h; in short: as §1
HCC 2998 = test: Cytotoxicity against human HCC2998 cells after 48 hrs by SRB assay; conditions: HCC 2998, 48 h; in short: as §1
786-0 = test: Cytotoxicity against human 786-0 cells after 48 hrs by SRB assay; conditions: 786-0, 48 h; in short: as §1
COLO 205 = test: Cytotoxicity against human COLO205 cells after 48 hrs by SRB assay; conditions: COLO 205, 48 h; in short: as §1
OVCAR-8 = test: Cytotoxicity against human OVCAR8 cells after 48 hrs by SRB assay; conditions: OVCAR-8, 48 h; in short: as §2
SNB-75 = test: Cytotoxicity against human SNB75 cells after 48 hrs by SRB assay; conditions: SNB-75, 48 h; in short: as §2
SR = test: Cytotoxicity against human SR cells after 48 hrs by SRB assay; in short: as §2
UACC-62 = test: Cytotoxicity against human UACC62 cells after 48 hrs by SRB assay; conditions: UACC-62, 48 h; in short: as §3
PC-3 = test: Cytotoxicity against human PC3 cells after 48 hrs by SRB assay; conditions: PC-3, 48 h; in short: as §2
KM12 = test: Cytotoxicity against human KM12 cells after 48 hrs by SRB assay; conditions: KM12, 48 h; in short: as §1
SF-295 = test: Cytotoxicity against human SF295 cells after 48 hrs by SRB assay; conditions: SF-295, 48 h; in short: as §2
TK-10 = test: Cytotoxicity against human TK10 cells after 48 hrs by SRB assay; conditions: TK-10, 48 h; in short: as §3
SK-MEL-2 = test: Cytotoxicity against human SK-MEL-2 cells after 48 hrs by SRB assay; conditions: SK-MEL-2, 48 h; in short: as §2
OVCAR-4 = test: Cytotoxicity against human OVCAR4 cells after 48 hrs by SRB assay; conditions: OVCAR-4, 48 h; in short: as §2
SF-539 = test: Cytotoxicity against human SF539 cells after 48 hrs by SRB assay; conditions: SF-539, 48 h; in short: as §2
NCI-H322M = test: Cytotoxicity against human NCI-H322M cells after 48 hrs by SRB assay; in short: as §2
SK-MEL-5 = test: Cytotoxicity against human SK-MEL-5 cells after 48 hrs by SRB assay; conditions: SK-MEL-5, 48 h; in short: as §2
[1] = read-out: LC50 (the source's name)

## NC(=O)Nc1ccc2ncnc(Nc3ccc(Cl)cc3)c2c1
IGROV-1
  GI50: 6.85 µM
  TGI: 27.6 µM
IGROV-1; [1]
  CC50: 90.1 µM
MCF7
  GI50: 26.2 µM
  TGI: > 100 µM
MCF7; [1]
  CC50: > 100 µM
SF-268
  GI50: 17.1 µM
  TGI: > 100 µM
SF-268; [1]
  CC50: > 100 µM
HCT-116
  GI50: 24.9 µM
  TGI: > 100 µM
HCT-116; [1]
  CC50: > 100 µM
CAKI-1
  GI50: 1.33 µM
  TGI: 21.5 µM
CAKI-1; [1]
  CC50: > 100 µM
CCRF-CEM
  GI50: 16.4 µM
  TGI: > 100 µM
CCRF-CEM; [1]
  CC50: > 100 µM
SN12C
  GI50: 11.1 µM
  TGI: 50 µM
SN12C; [1]
  CC50: > 100 µM
UO-31
  GI50: 4.22 µM
  TGI: 43 µM
UO-31; [1]
  CC50: > 100 µM
SK-MEL-28
  GI50: 26.7 µM
  TGI: > 100 µM
SK-MEL-28; [1]
  CC50: > 100 µM
U-251
  GI50: 23.9 µM
  TGI: > 100 µM
U-251; [1]
  CC50: > 100 µM
HT-29
  GI50: 24 µM
  TGI: > 100 µM
HT-29; [1]
  CC50: > 100 µM
HCC 2998
  GI50: 37.6 µM
  TGI: > 100 µM
HCC 2998; [1]
  CC50: > 100 µM
786-0
  GI50: 20.7 µM
  TGI: 88.9 µM
786-0; [1]
  CC50: > 100 µM
COLO 205
  GI50: 27.5 µM
  TGI: > 100 µM
COLO 205; [1]
  CC50: > 100 µM
OVCAR-8
  GI50: 21.7 µM
  TGI: > 100 µM
OVCAR-8; [1]
  CC50: > 100 µM
SNB-75
  GI50: 3.36 µM
  TGI: 47 µM
SNB-75; [1]
  CC50: > 100 µM
SR
  GI50: 19.1 µM
  TGI: 75.6 µM
SR; [1]
  CC50: > 100 µM
UACC-62
  GI50: 13.5 µM
  TGI: 32.2 µM
UACC-62; [1]
  CC50: 77 µM
PC-3
  GI50: 16.7 µM
  TGI: 92.5 µM
PC-3; [1]
  CC50: > 100 µM
KM12
  GI50: 28.4 µM
  TGI: > 100 µM
KM12; [1]
  CC50: > 100 µM
SF-295
  GI50: 14.8 µM
  TGI: 45.5 µM
SF-295; [1]
  CC50: > 100 µM
TK-10
  GI50: 0.98 µM
  TGI: 16.2 µM
TK-10; [1]
  CC50: > 100 µM
SK-MEL-2
  GI50: 15.1 µM
  TGI: 42.7 µM
SK-MEL-2; [1]
  CC50: > 100 µM
OVCAR-4
  GI50: 9.14 µM
  TGI: > 100 µM
OVCAR-4; [1]
  CC50: > 100 µM
SF-539
  GI50: 25.5 µM
  TGI: > 100 µM
SF-539; [1]
  CC50: > 100 µM
NCI-H322M
  GI50: 0.36 µM
  TGI: 6.64 µM
NCI-H322M; [1]
  CC50: > 100 µM
SK-MEL-5
  GI50: 13.5 µM
  TGI: 30.7 µM
SK-MEL-5; [1]
  CC50: 70.1 µM
